# Measured values taken from ChEMBL document CHEMBL1157357, “Inhibition of siderophore biosynthesis in Mycobacterium tuberculosis with nucleoside bisubstrate analogues: structure-activity relationships of the nucleobase domain of 5'-O-[N-(salicyl)sulfamoyl]adenosine” (J Med Chem, 2008).
# Active and inactive are the calls of the source. No cut-off for these calls is given here.
# How the values were obtained:
# [1] = target: T1, Salicyl-AMP ligase / salicyl-S-ArCP synthetase (Mycobacterium tuberculosis, UniProt P71716); test: Inhibition of Mycobacterium tuberculosis recombinant MbtA expressed in Escherichia coli by ATP-PPi exchange assay; settings: read-out: Ki(app)
# T1 sequence (P71716 whole entry): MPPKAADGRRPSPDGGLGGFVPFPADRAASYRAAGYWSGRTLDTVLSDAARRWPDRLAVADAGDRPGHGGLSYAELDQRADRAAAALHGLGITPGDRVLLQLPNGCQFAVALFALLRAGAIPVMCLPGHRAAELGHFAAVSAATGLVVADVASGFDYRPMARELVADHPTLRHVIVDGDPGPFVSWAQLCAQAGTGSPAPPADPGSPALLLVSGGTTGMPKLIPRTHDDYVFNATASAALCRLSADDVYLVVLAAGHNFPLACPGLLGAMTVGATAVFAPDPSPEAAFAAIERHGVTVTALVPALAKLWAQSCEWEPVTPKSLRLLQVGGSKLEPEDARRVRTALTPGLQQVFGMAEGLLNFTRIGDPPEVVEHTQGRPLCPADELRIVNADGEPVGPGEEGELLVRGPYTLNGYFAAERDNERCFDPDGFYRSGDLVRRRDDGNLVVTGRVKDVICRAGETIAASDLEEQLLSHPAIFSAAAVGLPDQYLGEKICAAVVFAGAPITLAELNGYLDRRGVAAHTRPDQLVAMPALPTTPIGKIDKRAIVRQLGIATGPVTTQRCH
# [2] = tested on: Mycobacterium tuberculosis; test: Ratio of MIC99 for Mycobacterium tuberculosis H37Rv in iron-replete GAST medium to MIC99 for Mycobacterium tuberculosis H37Rv in iron-deficient GAST medium; format: functional
# Vero = test: Cytotoxicity against african green money Vero cells after 48 hrs by MTT assay; format: cell-based; settings: Chlorocebus sabaeus
# [3] = tested on: Mycobacterium tuberculosis; test: Antitubercular activity against Mycobacterium tuberculosis H37Rv in iron-replete GAST medium after 10 to 14 days by broth dilution method; format: functional
# Summary of the method: (§1)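 MIC99 by broth microdilution in quadruplicate in GAST, either iron-deficient or supplemented with 200 µM FeCl3. Compounds were added from DMSO stocks, with DMSO-treated controls. Inoculum was 10⁴-10⁵ cells/assay, incubation 37 °C for 10-14 days, and growth read as OD620. MIC99 is the lowest concentration completely inhibiting observable growth.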
# [4] = tested on: Mycobacterium tuberculosis; test: Antitubercular activity against Mycobacterium tuberculosis H37Rv in iron-deficient GAST medium after 10 to 14 days by broth dilution method; format: functional; summary of the method: as §1
# [5] = Therapeutic index, ratio of IC50 for african green money Vero cells to MIC99 for Mycobacterium tuberculosis H37Rv; format: cell-based; settings: monkey
# Oryctolagus cuniculus = species on record: Oryctolagus cuniculus; test: Inhibition of protein synthesis in T7 coupled rabbit reticulocyte system by luciferase based translation assay; format: functional
Structure (SMILES),Ki [1],Ratio [2],IC50 (Vero),MIC99 [3],MIC99 [4],selectivity ratio [5],Activity (Oryctolagus cuniculus)
CCNc1ncnc2c1ncn2[C@@H]1O[C@H](COS(=O)(=O)[N-]C(=O)c2ccccc2O)[C@@H](O)[C@H]1O.[Na+],0.0044 µM,4,> 100 µM,1.56 µM,0.39 µM,–,–
Nc1ncnc2c1nc(N)n2[C@@H]1O[C@H](COS(=O)(=O)NC(=O)c2ccccc2O)[C@@H](O)[C@H]1O,183 µM,–,> 100 µM,> 50 µM,> 50 µM,–,–
CNc1ncnc2c1ncn2[C@@H]1O[C@H](COS(=O)(=O)[N-]C(=O)c2ccccc2O)[C@@H](O)[C@H]1O.[Na+],0.0016 µM,4,> 100 µM,1.56 µM,0.39 µM,–,–
Nc1ncnc2c1nc(Br)n2[C@@H]1O[C@H](COS(=O)(=O)NC(=O)c2ccccc2O)[C@@H](O)[C@H]1O,2.05 µM,–,> 100 µM,> 50 µM,> 50 µM,–,–
CC(C)Nc1ncnc2c1ncn2[C@@H]1O[C@H](COS(=O)(=O)[N-]C(=O)c2ccccc2O)[C@@H](O)[C@H]1O.[Na+],0.007 µM,>4,> 100 µM,> 100 µM,25 µM,–,–
O=C(NS(=O)(=O)OC[C@H]1O[C@@H](n2cnc3c(NCc4ccccc4)ncnc32)[C@H](O)[C@@H]1O)c1ccccc1O,8.26 µM,–,> 100 µM,> 100 µM,> 100 µM,–,–
Nc1nc(-c2cccc(-c3ccccc3)c2)nc2c1ncn2[C@@H]1O[C@H](COS(=O)(=O)NC(=O)c2ccccc2O)[C@@H](O)[C@H]1O,0.0014 µM,–,> 100 µM,> 50 µM,25 µM,–,–
Nc1nc(-c2ccccc2)nc2c1ncn2[C@@H]1O[C@H](COS(=O)(=O)NC(=O)c2ccccc2O)[C@@H](O)[C@H]1O,–,–,> 100 µM,0.39 µM,0.049 µM,–,–
CCN(CC)CC.Nc1nc(I)nc2c1ncn2[C@@H]1O[C@H](COS(=O)(=O)NC(=O)c2ccccc2O)[C@@H](O)[C@H]1O,0.00303 µM,16,> 100 µM,3.12 µM,0.19 µM,–,–
CN(C)c1ncnc2c1ncn2[C@@H]1O[C@H](COS(=O)(=O)NC(=O)c2ccccc2O)[C@@H](O)[C@H]1O,0.38 µM,–,> 100 µM,–,50 µM,–,–
O=C(NS(=O)(=O)OC[C@H]1O[C@@H](n2cnc3c(NC4CCC4)ncnc32)[C@H](O)[C@@H]1O)c1ccccc1O,0.124 µM,–,> 100 µM,> 100 µM,> 100 µM,–,–
CCN(CC)CC.Nc1ncnc2c1ccn2[C@@H]1O[C@H](COS(=O)(=O)NC(=O)c2ccccc2O)[C@@H](O)[C@H]1O,0.0243 µM,8,> 100 µM,50 µM,6.25 µM,–,–
CCN(CC)CC.Nc1nc(Nc2ccccc2)nc2c1ncn2[C@@H]1O[C@H](COS(=O)(=O)NC(=O)c2ccccc2O)[C@@H](O)[C@H]1O,0.00094 µM,8,> 100 µM,0.39 µM,0.049 µM,> 2000,–
CC(C)CNc1ncnc2c1ncn2[C@@H]1O[C@H](COS(=O)(=O)NC(=O)c2ccccc2O)[C@@H](O)[C@H]1O,1.14 µM,–,> 100 µM,> 100 µM,> 100 µM,–,–
CCN(CC)CC.Nc1nc(C#Cc2ccccc2)nc2c1ncn2[C@@H]1O[C@H](COS(=O)(=O)NC(=O)c2ccccc2O)[C@@H](O)[C@H]1O,0.0004 µM,8,> 100 µM,0.39 µM,0.049 µM,> 2000,–
Nc1nc(-c2ccc(-c3ccccc3)cc2)nc2c1ncn2[C@@H]1O[C@H](COS(=O)(=O)NC(=O)c2ccccc2O)[C@@H](O)[C@H]1O,0.00099 µM,–,> 100 µM,> 50 µM,25 µM,–,–
"CCN(CC)CC.Nc1cccc2c1ccn2C1CC(COS(=O)(=O)NC(=O)c2ccccc2O)[C@@H](O)[C@H]1O (single isomer, unassigned)",0.0201 µM,8,> 100 µM,50 µM,6.25 µM,–,–
CCCNc1ncnc2c1ncn2[C@@H]1O[C@H](COS(=O)(=O)NC(=O)c2ccccc2O)[C@@H](O)[C@H]1O.CCN(CC)CC,0.0035 µM,4,> 100 µM,1.56 µM,0.39 µM,–,–
CCN(CC)CC.O=C(NS(=O)(=O)OC[C@H]1O[C@@H](n2cnc3c(NC4CC4)ncnc32)[C@H](O)[C@@H]1O)c1ccccc1O,0.00185 µM,64,> 100 µM,6.25 µM,0.098 µM,–,–
O=C(NS(=O)(=O)OC[C@H]1O[C@@H](n2cnc3c(=O)[nH]cnc32)[C@H](O)[C@@H]1O)c1ccccc1O,0.8 µM,–,> 100 µM,> 100 µM,> 100 µM,–,–
O=C(NS(=O)(=O)OC[C@H]1O[C@@H](n2cnc3c(NC4CCCC4)ncnc32)[C@H](O)[C@@H]1O)c1ccccc1O,9.41 µM,–,> 100 µM,> 100 µM,> 100 µM,–,–
Nc1nc(-c2ccccc2-c2ccccc2)nc2c1ncn2[C@@H]1O[C@H](COS(=O)(=O)NC(=O)c2ccccc2O)[C@@H](O)[C@H]1O,0.047 µM,–,> 100 µM,> 50 µM,> 50 µM,–,–
Nc1ncnc2c1ncn2[C@@H]1O[C@H](COS(N)(=O)=O)[C@@H](O)[C@H]1O,–,–,–,–,–,–,Active
[N-]=[N+]=Nc1nc2c(N)ncnc2n1[C@@H]1O[C@H](COS(=O)(=O)NC(=O)c2ccccc2O)[C@@H](O)[C@H]1O,42.5 µM,–,> 100 µM,> 50 µM,> 50 µM,–,–
